Laboratory results taken from ChEMBL document CHEMBL4425169 (ACS Med Chem Lett, 2016).
The source made the active and inactive calls. The calls are words filed in the database; no cut-off is given here.

Key:
[1] = molecular target: Voltage-gated inwardly rectifying potassium channel KCNH2 (Homo sapiens, UniProt Q12809); test: Displacement of [35S]MK-499 from human ERG
[2] = system: Rattus norvegicus; test: Natriuretic activity in Sprague-Dawley rat at 3 mg/kg via oral gavage administered 30 mins prior to void induction by loading saline measured upto 4 hrs relative to vehicle treated control; type: functional
Outline: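 Acute 4 h diuresis/natriuresis study in SD rats given a single oral dose, n = 5 per group. Urinary sodium output is expressed as fold increase over vehicle-treated animals, with significance tested against vehicle.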

[3] = molecular target: Cytochrome P450 3A4 (Homo sapiens, UniProt P08684); test: Reversible inhibition of human CYP3A4; type: ADME
[4] = Half life in rat at 1 mg/kg, iv or 2 mg/kg, po; type: ADME, organism-based; settings: in vivo
Outline: (§1)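 Rats dosed once at 1 mg/kg IV and, separately, 2 mg/kg PO, with n = 3. Derived parameters were plasma clearance, Vdss, dose-normalized oral AUC (μM·h·kg/mg), half-life, and oral bioavailability (F%).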

[5] = system: Rattus norvegicus; test: Natriuretic activity in Sprague-Dawley rat at 0.3 mg/kg via oral gavage administered 30 mins prior to void induction by loading saline measured upto 4 hrs relative to vehicle treated control; type: functional
Outline: (§2)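 Acute rat diuresis model in male-unspecified Sprague-Dawley rats, single oral dose, urine collected over 4 h. Urine volume, sodium excretion and potassium excretion expressed as fold increase over vehicle-treated controls; n = 5 per group; significance tested against vehicle.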

[6] = Dose normalized AUC in dog at 2 mg/kg, po; type: ADME, organism-based, Canis lupus familiaris; settings: in vivo
[7] = Half life in human; type: ADME
[8] = molecular target: Sodium channel protein type 5 subunit alpha (Homo sapiens, UniProt Q14524); test: Inhibition of Nav1.5 (unknown origin)
[9] = system: Rattus norvegicus; test: Kaliuretic activity in Sprague-Dawley rat at 3 mg/kg via oral gavage administered 30 mins prior to void induction by loading saline measured upto 4 hrs relative to vehicle treated control; type: functional; outline: as §2
[10] = Drug metabolism in monkey hepatocytes assessed as oxidation at 1 uM measured at 120 mins; type: ADME, cell-based, Macaca mulatta, Hepatocyte; settings: rhesus monkey, 2 h
[11] = Drug metabolism in dog hepatocytes assessed as glucuronidation at 1 uM measured at 120 mins; type: ADME, cell-based, Canis lupus familiaris, Hepatocyte; settings: read-out: Drug metabolism
[12] = Half life in rhesus monkey at 1 mg/kg, iv or 2 mg/kg, po; type: ADME, organism-based, Macaca mulatta; settings: in vivo
[13] = Clearance in dog at 1 mg/kg, iv or 2 mg/kg, po; type: ADME, organism-based, Canis lupus familiaris; settings: in vivo
[14] = Drug metabolism in human hepatocytes assessed as oxidation at 1 uM measured at 120 mins; type: ADME, cell-based, Hepatocyte; settings: read-out: Drug metabolism
[15] = molecular target: Somatostatin receptor type 1 (Homo sapiens, UniProt P30872); test: Inhibition of somatostatin receptor subtype 1 (unknown origin)
[16] = Volume of distribution at steady state in dog at 1 mg/kg, iv or 2 mg/kg, po; type: ADME, organism-based, Canis lupus familiaris; settings: in vivo, read-out: Vdss
[17] = system: Rattus norvegicus; test: Diuretic activity in Sprague-Dawley rat at 3 mg/kg via oral gavage administered 30 mins prior to void induction by loading saline measured upto 4 hrs relative to vehicle treated control; type: functional
Outline: (§3)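 Acute 4 h study in Sprague-Dawley rats after oral dosing, n = 5 per group. Urine volume and sodium and potassium excretion were expressed as fold increase over vehicle-treated animals. Significance was tested versus vehicle (p < 0.05 or p < 0.01).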

[18] = Drug metabolism in human hepatocytes assessed as glucuronidation at 1 uM measured at 120 mins; type: ADME, cell-based, Hepatocyte; settings: read-out: Drug metabolism
[19] = molecular target: T1, Inward rectifier potassium channel 2 (Homo sapiens, UniProt P63252); test: Inhibition of Kir2.1 (unknown origin) upto 30 uM
T1 sequence (P63252 whole entry): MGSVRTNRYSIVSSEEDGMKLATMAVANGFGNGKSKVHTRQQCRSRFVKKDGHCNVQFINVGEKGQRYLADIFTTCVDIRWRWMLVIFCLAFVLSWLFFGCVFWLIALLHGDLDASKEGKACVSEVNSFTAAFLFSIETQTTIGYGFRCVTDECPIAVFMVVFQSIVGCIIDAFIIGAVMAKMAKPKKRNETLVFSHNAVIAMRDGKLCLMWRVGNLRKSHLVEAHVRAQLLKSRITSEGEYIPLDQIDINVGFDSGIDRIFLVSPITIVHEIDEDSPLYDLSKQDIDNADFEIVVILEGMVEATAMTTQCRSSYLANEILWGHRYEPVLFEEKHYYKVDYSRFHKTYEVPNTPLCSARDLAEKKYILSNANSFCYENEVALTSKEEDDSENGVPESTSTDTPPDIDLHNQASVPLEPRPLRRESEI

[20] = system: Rattus norvegicus; test: Diuretic activity in Sprague-Dawley rat at 10 mg/kg via oral gavage administered 30 mins prior to void induction by loading saline measured upto 4 hrs relative to vehicle treated control; type: functional; outline: as §3
[21] = Dose normalized AUC in rat at 2 mg/kg, po; type: ADME, organism-based; settings: in vivo; outline: as §1
[22] = Clearance in rhesus monkey at 1 mg/kg, iv or 2 mg/kg, po; type: ADME, organism-based, Macaca mulatta; settings: in vivo
[23] = Drug metabolism in monkey hepatocytes assessed as lactone hydrolysis at 1 uM measured at 120 mins; type: ADME, cell-based, Macaca mulatta, Hepatocyte; settings: rhesus monkey, read-out: Drug metabolism
[24] = Drug metabolism in human hepatocytes assessed as lactone hydrolysis at 1 uM measured at 120 mins; type: ADME, cell-based, Hepatocyte; settings: read-out: Drug metabolism
[25] = Drug metabolism in rat hepatocytes assessed as glucuronidation at 1 uM measured at 120 mins; type: ADME, cell-based, Hepatocyte; settings: read-out: Drug metabolism
[26] = system: Rattus norvegicus; test: Kaliuretic activity in Sprague-Dawley rat at 0.3 mg/kg via oral gavage administered 30 mins prior to void induction by loading saline measured upto 4 hrs relative to vehicle treated control; type: functional; outline: as §2
[27] = system: Rattus norvegicus; test: Antihypertensive activity in spontaneously hypertensive rat assessed as reduction in systolic blood pressure at 1 mg/kg via oral gavage qd administered for 4 days measured on day 4 by telemetry (reference value: 2.5 +/- 2.2 mmHg); type: functional
[28] = molecular target: T2, ATP-sensitive inward rectifier potassium channel 10 (Homo sapiens) (UniProt P78508); test: Inhibition of Kir4.1 (unknown origin) upto 30 uM
T2 sequence (whole entry): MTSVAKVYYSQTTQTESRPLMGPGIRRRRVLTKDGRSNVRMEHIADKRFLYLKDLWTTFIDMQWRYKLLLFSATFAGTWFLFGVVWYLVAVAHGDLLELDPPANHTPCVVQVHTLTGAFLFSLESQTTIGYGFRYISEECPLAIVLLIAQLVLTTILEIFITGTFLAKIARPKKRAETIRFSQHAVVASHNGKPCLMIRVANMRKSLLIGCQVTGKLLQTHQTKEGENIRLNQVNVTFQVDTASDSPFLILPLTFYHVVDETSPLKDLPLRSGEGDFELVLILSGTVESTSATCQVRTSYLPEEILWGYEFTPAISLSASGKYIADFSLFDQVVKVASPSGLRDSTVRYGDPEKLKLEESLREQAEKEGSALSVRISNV

Sequence of Sodium channel protein type 5 subunit alpha (Q14524 whole entry): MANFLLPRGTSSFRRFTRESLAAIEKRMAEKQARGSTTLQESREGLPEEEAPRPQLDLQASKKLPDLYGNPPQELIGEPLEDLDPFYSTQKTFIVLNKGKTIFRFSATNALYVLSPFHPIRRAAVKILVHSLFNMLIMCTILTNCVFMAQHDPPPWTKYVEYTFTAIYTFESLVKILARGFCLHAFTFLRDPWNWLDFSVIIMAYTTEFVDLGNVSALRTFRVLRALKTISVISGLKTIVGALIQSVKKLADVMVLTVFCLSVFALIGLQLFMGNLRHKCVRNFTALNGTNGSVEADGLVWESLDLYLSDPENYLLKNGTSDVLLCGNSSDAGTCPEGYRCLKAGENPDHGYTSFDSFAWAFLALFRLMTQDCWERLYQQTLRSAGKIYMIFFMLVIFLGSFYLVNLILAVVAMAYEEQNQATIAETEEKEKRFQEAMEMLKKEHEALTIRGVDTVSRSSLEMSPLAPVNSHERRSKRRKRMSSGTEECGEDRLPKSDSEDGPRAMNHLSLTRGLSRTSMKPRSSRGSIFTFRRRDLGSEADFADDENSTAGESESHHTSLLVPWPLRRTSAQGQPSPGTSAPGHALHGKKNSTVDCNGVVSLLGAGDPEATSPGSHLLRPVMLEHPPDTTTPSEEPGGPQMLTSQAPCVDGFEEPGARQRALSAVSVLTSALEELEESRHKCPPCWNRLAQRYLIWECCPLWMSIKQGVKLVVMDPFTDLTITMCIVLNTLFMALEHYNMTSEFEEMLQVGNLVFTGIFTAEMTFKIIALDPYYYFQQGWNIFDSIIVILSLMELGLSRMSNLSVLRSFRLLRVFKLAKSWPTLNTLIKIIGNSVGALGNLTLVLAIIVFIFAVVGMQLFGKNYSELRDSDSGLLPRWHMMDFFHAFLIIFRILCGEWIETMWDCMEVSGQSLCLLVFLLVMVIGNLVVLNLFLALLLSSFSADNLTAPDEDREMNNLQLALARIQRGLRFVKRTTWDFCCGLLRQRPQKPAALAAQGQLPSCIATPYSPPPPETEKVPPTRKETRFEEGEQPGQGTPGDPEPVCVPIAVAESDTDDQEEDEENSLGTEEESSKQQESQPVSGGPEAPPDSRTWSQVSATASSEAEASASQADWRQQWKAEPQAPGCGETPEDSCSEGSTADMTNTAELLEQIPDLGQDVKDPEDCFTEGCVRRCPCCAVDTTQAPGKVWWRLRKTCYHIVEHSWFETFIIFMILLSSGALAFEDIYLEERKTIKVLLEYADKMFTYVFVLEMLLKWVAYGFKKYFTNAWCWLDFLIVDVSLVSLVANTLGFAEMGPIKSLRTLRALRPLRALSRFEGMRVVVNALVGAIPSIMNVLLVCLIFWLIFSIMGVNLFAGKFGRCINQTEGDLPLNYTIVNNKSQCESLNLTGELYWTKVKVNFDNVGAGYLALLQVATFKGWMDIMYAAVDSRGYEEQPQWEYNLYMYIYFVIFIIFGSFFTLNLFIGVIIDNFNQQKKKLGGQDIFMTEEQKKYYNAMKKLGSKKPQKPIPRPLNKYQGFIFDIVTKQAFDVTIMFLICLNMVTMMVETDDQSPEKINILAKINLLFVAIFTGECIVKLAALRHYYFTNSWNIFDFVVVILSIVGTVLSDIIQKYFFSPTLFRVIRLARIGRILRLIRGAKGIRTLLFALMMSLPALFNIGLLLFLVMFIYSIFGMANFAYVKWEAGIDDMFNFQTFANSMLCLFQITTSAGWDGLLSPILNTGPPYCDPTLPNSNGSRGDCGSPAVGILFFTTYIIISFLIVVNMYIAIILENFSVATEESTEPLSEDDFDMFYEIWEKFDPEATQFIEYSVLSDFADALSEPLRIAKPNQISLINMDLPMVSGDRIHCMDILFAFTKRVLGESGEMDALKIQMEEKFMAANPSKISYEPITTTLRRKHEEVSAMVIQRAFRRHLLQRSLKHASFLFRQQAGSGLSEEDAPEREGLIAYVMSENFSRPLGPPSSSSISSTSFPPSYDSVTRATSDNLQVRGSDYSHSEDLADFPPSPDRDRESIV
Sequence of Somatostatin receptor type 1 (P30872 whole entry): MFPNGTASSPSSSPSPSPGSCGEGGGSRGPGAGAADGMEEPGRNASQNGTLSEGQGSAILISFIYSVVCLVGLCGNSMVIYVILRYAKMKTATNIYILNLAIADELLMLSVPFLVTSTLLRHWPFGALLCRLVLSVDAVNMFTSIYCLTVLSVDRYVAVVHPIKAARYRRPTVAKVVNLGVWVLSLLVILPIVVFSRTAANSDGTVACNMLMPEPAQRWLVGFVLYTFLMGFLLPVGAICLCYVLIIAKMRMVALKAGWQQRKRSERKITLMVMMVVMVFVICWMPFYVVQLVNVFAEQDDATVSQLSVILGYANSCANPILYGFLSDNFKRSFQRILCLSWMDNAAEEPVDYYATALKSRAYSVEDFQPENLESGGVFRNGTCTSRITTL
Sequence of Cytochrome P450 3A4 (P08684 whole entry): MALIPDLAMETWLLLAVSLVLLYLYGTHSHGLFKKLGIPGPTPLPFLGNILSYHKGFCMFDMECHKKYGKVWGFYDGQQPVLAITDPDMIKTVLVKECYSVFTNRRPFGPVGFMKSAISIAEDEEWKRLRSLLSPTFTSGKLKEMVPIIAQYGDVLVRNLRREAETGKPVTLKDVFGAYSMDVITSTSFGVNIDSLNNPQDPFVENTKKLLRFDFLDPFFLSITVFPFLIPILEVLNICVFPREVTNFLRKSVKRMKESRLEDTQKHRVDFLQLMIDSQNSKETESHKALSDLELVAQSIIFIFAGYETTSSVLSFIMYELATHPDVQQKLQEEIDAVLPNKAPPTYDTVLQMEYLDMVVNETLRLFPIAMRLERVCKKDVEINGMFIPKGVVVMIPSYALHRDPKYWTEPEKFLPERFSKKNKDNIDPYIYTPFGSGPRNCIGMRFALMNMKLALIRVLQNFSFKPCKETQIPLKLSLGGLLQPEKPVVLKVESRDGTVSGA
Sequence of Voltage-gated inwardly rectifying potassium channel KCNH2 (Q12809 whole entry): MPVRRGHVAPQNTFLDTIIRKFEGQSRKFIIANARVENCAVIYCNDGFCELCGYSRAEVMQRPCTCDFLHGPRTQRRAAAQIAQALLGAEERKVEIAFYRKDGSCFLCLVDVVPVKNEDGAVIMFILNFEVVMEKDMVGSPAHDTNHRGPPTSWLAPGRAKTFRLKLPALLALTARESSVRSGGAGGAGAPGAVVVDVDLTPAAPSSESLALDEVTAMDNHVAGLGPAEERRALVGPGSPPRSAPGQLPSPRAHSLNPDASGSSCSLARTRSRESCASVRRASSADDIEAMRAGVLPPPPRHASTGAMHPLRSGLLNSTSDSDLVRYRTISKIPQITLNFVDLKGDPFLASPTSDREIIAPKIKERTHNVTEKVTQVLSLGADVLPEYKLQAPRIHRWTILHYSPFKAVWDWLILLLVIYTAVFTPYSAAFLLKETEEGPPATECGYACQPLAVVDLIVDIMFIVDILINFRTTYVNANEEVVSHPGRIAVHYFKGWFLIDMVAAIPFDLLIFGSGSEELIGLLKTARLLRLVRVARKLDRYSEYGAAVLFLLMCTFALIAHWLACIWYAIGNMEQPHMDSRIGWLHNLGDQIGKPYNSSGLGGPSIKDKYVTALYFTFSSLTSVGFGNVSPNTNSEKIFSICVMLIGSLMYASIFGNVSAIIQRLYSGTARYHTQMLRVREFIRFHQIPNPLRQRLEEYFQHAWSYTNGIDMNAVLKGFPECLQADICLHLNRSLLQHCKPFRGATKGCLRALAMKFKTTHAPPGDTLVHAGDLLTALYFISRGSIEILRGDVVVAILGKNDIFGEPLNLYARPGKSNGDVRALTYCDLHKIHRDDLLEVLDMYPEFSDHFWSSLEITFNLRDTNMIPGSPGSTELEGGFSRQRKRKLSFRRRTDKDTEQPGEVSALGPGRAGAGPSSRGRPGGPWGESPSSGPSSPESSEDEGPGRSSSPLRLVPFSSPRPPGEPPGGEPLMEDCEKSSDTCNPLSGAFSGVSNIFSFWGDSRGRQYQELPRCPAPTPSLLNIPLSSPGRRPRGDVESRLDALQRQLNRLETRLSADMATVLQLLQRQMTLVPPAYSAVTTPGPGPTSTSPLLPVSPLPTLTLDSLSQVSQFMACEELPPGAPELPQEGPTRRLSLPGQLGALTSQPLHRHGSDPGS

For `Cc1c([C@@H](O)CN2CCN(C[C@H](O)c3ccc4c(c3C)COC4=O)CC2)ccc2c1COC2=O` [MK-7145], the IC50 [1] was 23 µM, the “fold change (FC)” value [2] was 8 and the IC50 [3] was greater than 50 µM. For the same molecule, the half-life [4] was 1.1 h, the “fold change (FC)” value [5] was 6.2 and the AUC/dose [6] was 0.32 µM·kg·h/mg. The half-life [7] was 5 h, the IC50 [8] was greater than 30 µM and the “fold change (FC)” value [9] was 1.4. For the same molecule, the Drug metabolism [10] was 15 to 37%, the metabolised at 2 h, 1 µM [11] was less than 1% and the half-life [12] was 4 h. It also gave a clearance [13] of 56 mL/min/kg, a metabolised at 2 h, 1 µM [14] of 15 to 37% and an IC50 [15] of 2.63 µM. For the same molecule, the Vd [16] was 7.5 L/kg, the “fold change (FC)” value [17] was 9 and the metabolised at 2 h, 1 µM [18] was less than 1%. For the same molecule, the “inhibition (INH)” value [19] was “Not Active”, the “fold change (FC)” value [20] was 9.4 and the AUC/dose [21] was 0.14 µM·kg·h/mg. It also gave a clearance [22] of 29 mL/min/kg, a metabolised at 2 h, 1 µM [23] of less than 1% and a metabolised at 2 h, 1 µM [24] of less than 1%. For the same molecule, the metabolised at 2 h, 1 µM [25] was less than 1%, the “fold change (FC)” value [26] was 2.1 and the Activity [27] was 9.4 mmHg. For the same molecule, the inhibition [28] was “inactive”.
